In ChEMBL document CHEMBL1152276, “Substituted 2-imino-5-arylidenethiazolidin-4-one inhibitors of bacterial type III secretion” (J Med Chem, 2008):
Active and inactive are the calls of the source. The rule behind the calls is not given here.

Tested on: not listed separately
Experiment: Inhibition of Salmonella enterica serovar Typhimurium type 3 secretion system-mediated SipA protein secretion by Western blotting
Set-up: species or system Salmonella enterica subsp. enterica serovar Typhimurium
Details: not given
Method in brief: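 Bacteria were grown 18 h in LB broth and pelleted, and culture supernates were 0.2 μm-filtered. Proteins were precipitated with 10% TCA on ice for 30 min, centrifuged, acetone-washed and resolved by SDS-PAGE. Western blots were probed with polyclonal anti-SipA. IC50 was calculated from percent inhibition of secreted SipA using at least 3 inhibitor concentrations.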

Row | IC50 | SMILES
1 | 65 µM | COc1cc(/C=C2\S/C(=N\c3ccccc3)N(C(CCCNC(=N)N)C(=O)N3CSC[C@H]3C(N)=O)C2=O)cc(OC)c1O (stereo partly specified)
2 | 278 µM | COc1ccc(/C=C2\S/C(=N\c3ccccc3)N(c3ccccc3)C2=O)cc1OC
3 | 160 µM | COc1ccc(N2C(=O)/C(=C/C(C)(C)C)S/C2=N\c2ccccc2)cc1
4 | 41 µM | COc1cc(/C=C2\S/C(=N\c3ccccc3)N(C(CCCNC(=N)N)C(=O)N[C@@H](C)C(N)=O)C2=O)cc(OC)c1O (stereo partly specified)
5 | 244 µM | CC(C)(C)/C=C1\S/C(=N\c2ccccc2)N(c2ccccc2)C1=O
6 | 77 µM | COc1cc(/C=C2\S/C(=N\c3ccccc3)N([C@@H](C)C(=O)N[C@@H](CCCNC(=N)N)C(N)=O)C2=O)cc(OC)c1O
7 | 112 µM | COc1cc(/C=C2\S/C(=N\c3ccccc3)N([C@@H](C)C(=O)N[C@@H](Cc3ccc(O)cc3)C(N)=O)C2=O)cc(OC)c1O
8 | 38 µM | COc1cc(/C=C2\S/C(=N\c3ccccc3)N([C@H](C)C(=O)N[C@@H](CCCNC(=N)N)C(N)=O)C2=O)cc(OC)c1O
9 | 137 µM | COc1ccc(/N=C2\S/C(=C\c3ccncc3)C(=O)N2c2ccccc2)cc1
10 | 45 µM | COc1cc(/C=C2\S/C(=N\c3ccccc3)N(c3ccc(CNC(=O)OC(C)(C)C)cc3)C2=O)cc(OC)c1O
11 | 50 µM | COc1cc(/C=C2\S/C(=N\c3ccccc3)N([C@@H](CCCNC(=N)N)C(=O)N[C@@H](Cc3ccc(-c4ccccc4)cc3)C(N)=O)C2=O)cc(OC)c1O
12 | 101 µM | COc1cc(/C=C2\S/C(=N\c3ccc(CN)cc3)N(c3ccccc3)C2=O)cc(OC)c1O
13 | 16 µM | COc1cc(/C=C2\S/C(=N\c3ccccc3)N([C@@H](C)C(=O)N[C@@H](CCCN)C(N)=O)C2=O)cc(OC)c1O
14 | 8 µM | COc1cc(/C=C2\S/C(=N\c3ccccc3)N([C@H](Cc3ccc(-c4ccccc4)cc3)C(=O)N[C@@H](CCCNC(=N)N)C(N)=O)C2=O)cc(OC)c1O
15 | 278 µM | COc1ccc(N2C(=O)/C(=C/C3CCCCC3)S/C2=N\c2ccccc2)cc1
16 | 9 µM | COc1cc(/C=C2\S/C(=N\c3ccccc3)N([C@H](C)C(=O)N[C@@H](CCCN)C(N)=O)C2=O)cc(OC)c1O
17 | 54 µM | COc1cc(/C=C2\S/C(=N\c3ccccc3)N(CCCCCCN)C2=O)cc(OC)c1O
18 | 115 µM | COc1cc(/C=C2\S/C(=N\c3ccccc3)N(C(CCCNC(=N)N)C(=O)N3Cc4ccccc4C[C@H]3C(N)=O)C2=O)cc(OC)c1O (stereo partly specified)
19 | 50 µM | COc1cc(/C=C2\S/C(=N\c3ccccc3)N([C@@H](CCC(=O)O)C(=O)N[C@@H](Cc3ccc(-c4ccccc4)cc3)C(N)=O)C2=O)cc(OC)c1O
20 | 83 µM | COc1cc(/C=C2\S/C(=N\c3ccccc3)N(c3ccccc3)C2=O)cc(OC)c1O

Row | IC50 | SMILES
21 | 376 µM | O=C1/C(=C/c2ccncc2)S/C(=N\c2ccccc2)N1c1ccccc1
22 | 13 µM | COc1cc(/C=C2\S/C(=N\c3ccccc3)N([C@@H](CCCN)C(=O)N[C@@H](Cc3ccc(-c4ccccc4)cc3)C(N)=O)C2=O)cc(OC)c1O
23 | 26 µM | CSc1ccc(/C=C2\S/C(=N\c3ccccc3)N(c3ccccc3)C2=O)cc1
24 | 30 µM | COc1cc(/C=C2\S/C(=N\c3ccccc3)N(C(C)C(=O)N[C@@H](Cc3c[nH]c4ccccc34)C(N)=O)C2=O)cc(OC)c1O (stereo in doubt; 44a)
25 | 3 µM | COc1cc(/C=C2\S/C(=N\c3ccccc3)N([C@@H](Cc3ccc(-c4ccccc4)cc3)C(=O)N[C@@H](CCCNC(=N)N)C(N)=O)C2=O)cc(OC)c1O
26 | 36 µM | COc1cc(/C=C2\S/C(=N\c3ccccc3)N(CC(=O)O)C2=O)cc(OC)c1O
27 | 52 µM | COc1cc(/C=C2\S/C(=N\c3ccccc3)N(c3ccc(CN)cc3)C2=O)cc(OC)c1O
28 | 322 µM | O=C1/C(=C/c2ccc(Cl)cc2)S/C(=N\c2ccccc2)N1c1ccccc1
29 | 29 µM | COc1cc(/C=C2\S/C(=N\c3ccccc3)N(C(C)C(=O)N[C@@H](Cc3c[nH]c4ccccc34)C(N)=O)C2=O)cc(OC)c1O (stereo in doubt; 44b)
30 | 4 µM | COc1cc(/C=C2\S/C(=N\c3ccccc3)N(CCCC(=O)OC(C)(C)C)C2=O)cc(OC)c1O
31 | 55 µM | COc1cc(/C=C2\S/C(=N\c3ccccc3)N(C(Cc3ccc(-c4ccccc4)cc3)C(=O)N[C@@H](CCCN)C(N)=O)C2=O)cc(OC)c1O (single isomer, unassigned)
32 | 52 µM | COc1cc(/C=C2\S/C(=N\c3ccccc3)N(C(C(=O)N[C@@H](Cc3ccc(O)cc3)C(N)=O)C(C)C)C2=O)cc(OC)c1O (stereo partly specified)
33 | 225 µM | O=C1/C(=C/C2CCCCC2)S/C(=N\c2ccccc2)N1c1ccccc1
34 | 51 µM | COc1ccc(N2C(=O)/C(=C/c3cc(OC)c(O)c(OC)c3)S/C2=N\c2ccccc2)cc1
35 | 56 µM | COc1cc(/C=C2\S/C(=N\c3ccccc3)N(C(CCCN)C(=O)N[C@@H](CC3CNc4ccccc43)C(N)=O)C2=O)cc(OC)c1O (mixture of isomers)
36 | 52 µM | COc1cc(/C=C2\S/C(=N\c3ccccc3)N(C(CCCN)C(=O)N[C@H](CC3CNc4ccccc43)C(N)=O)C2=O)cc(OC)c1O (mixture of isomers)
37 | 32 µM | COc1cc(/C=C2\S/C(=N\c3ccccc3)N([C@@H](CCCN)C(=O)N[C@@H](C)C(N)=O)C2=O)cc(OC)c1O
38 | 66 µM | COc1cc(/C=C2\S/C(=N\c3ccccc3)N(CCCC(=O)O)C2=O)cc(OC)c1O
39 | 62 µM | COc1cc(/C=C2\S/C(=N\c3ccccc3)N([C@@H](C)C(=O)N[C@@H](C)C(N)=O)C2=O)cc(OC)c1O

Tested on: Salmonella enterica subsp. enterica serovar Typhimurium
Experiment: Inhibition of Salmonella enterica serovar Typhimurium type 3 secretion system-mediated SipA protein secretion at 1 uM by Western blotting
Details: not given

Row | Activity | SMILES
40 | Active | COc1cc(/C=C2\S/C(=N\c3ccccc3)N(CC(=O)O)C2=O)cc(OC)c1O
41 | Active | COc1cc(/C=C2\S/C(=N\c3ccccc3)N(CCCC(=O)OC(C)(C)C)C2=O)cc(OC)c1O

Tested on: Salmonella typhimurium
Experiment: Growth inhibition of Salmonella enterica serovar Typhimurium ATCC 14028 up to 1 mM
Format: functional, organism-based
Details: Salmonella enterica subsp. enterica serovar Typhimurium
Method in brief: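 Aliquots (30 μL) of a 2 mL overnight culture were dosed with 0.1, 1.0, 2.0, 3.0, 6.0 or 15.0 μL of compound in DMSO. DMSO alone in LB served as the control.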

Row | SMILES | Activity
42 | COc1cc(/C=C2\S/C(=N\c3ccccc3)N(c3ccc(CNC(=O)OC(C)(C)C)cc3)C2=O)cc(OC)c1O | inactive
43 | COc1cc(/C=C2\S/C(=N\c3ccccc3)N(c3ccccc3)C2=O)cc(OC)c1O | inactive
44 | COc1cc(/C=C2\S/C(=N\c3ccccc3)N([C@@H](CCCN)C(=O)N[C@@H](Cc3ccc(-c4ccccc4)cc3)C(N)=O)C2=O)cc(OC)c1O | inactive
45 | COc1cc(/C=C2\S/C(=N\c3ccccc3)N([C@@H](Cc3ccc(-c4ccccc4)cc3)C(=O)N[C@@H](CCCNC(=N)N)C(N)=O)C2=O)cc(OC)c1O | inactive
46 | COc1cc(/C=C2\S/C(=N\c3ccccc3)N(c3ccc(CN)cc3)C2=O)cc(OC)c1O | inactive
